Key:
PC-3 = test: Cytotoxicity against human PC3 cells by MTT assay; format: functional, cell-based
Procedure, shortened: (§1)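 Cells in 96-well plates exposed to test compounds for 48 h. MTT (5 mg/mL in PBS) then added and plates held 2 h at 37 °C under 5% CO2. Absorbance read at 570 nm and IC50 values reported.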

DU-145 = test: Cytotoxicity against human DU145 cells by MTT assay; format: functional, cell-based; procedure, shortened: as §1

`CC(C)=CCC[C@@H](C)[C@H]1CC[C@@]2(C)[C@@H]3CC[C@H]4C(C)(C)[C@@H](OC(=O)CC(C)C)[C@H](O)[C@H](O)[C@@]45C[C@@]35CC[C@]12C` showed an IC50 (PC-3) of 28.4 µM and an IC50 (DU-145) of over 50 µM.

`CC(C)=CCC[C@@H](C)[C@H]1CC[C@@]2(C)[C@@H]3CC[C@H]4C(C)(C)[C@@H](O)C[C@H](O)[C@@]45C[C@@]35CC[C@]12C` gave an IC50 (PC-3) of over 50 µM and an IC50 (DU-145) of over 50 µM.

Work on `CC(C)=CCC[C@@H](C)[C@H]1CC[C@@]2(C)[C@@H]3CC[C@H]4C(C)(C)[C@@H](O)[C@H](O)[C@H](O)[C@@]45C[C@@]35CC[C@]12C` yielded an IC50 (PC-3) of 10.1 µM and an IC50 (DU-145) of 37.2 µM.

Molecule `CC(=O)O[C@H]1[C@H](O)[C@H](O)[C@]23C[C@]24CC[C@]2(C)[C@@H]([C@H](C)CCC=C(C)C)CC[C@@]2(C)[C@@H]4CC[C@H]3C1(C)C` has an IC50 (PC-3) of 15.4 µM and an IC50 (DU-145) of 20.7 µM.

`CC(C)=CCC[C@@H](C)[C@H]1CC[C@@]2(C)[C@@H]3CC[C@H]4C(C)(C)[C@H](O)[C@H](O)[C@H](O)[C@@]45C[C@@]35CC[C@]12C` showed an IC50 (PC-3) of over 50 µM and an IC50 (DU-145) of over 50 µM.

With `CC(=O)O[C@H]1[C@@H](O)[C@H](O)C(C)(C)[C@@H]2CC[C@@H]3[C@]4(CC[C@]5(C)[C@@H]([C@H](C)CCC=C(C)C)CC[C@@]35C)C[C@]124` the IC50 (PC-3) was 13.4 µM and the IC50 (DU-145) was over 50 µM.

For `C[C@H](C/C=C/C(C)(C)O)[C@H]1CC[C@@]2(C)[C@@H]3CC[C@H]4C(C)(C)[C@@H](O)[C@H](O)[C@H](O)[C@@]45C[C@@]35CC[C@]12C`, the IC50 (PC-3) was 10.3 µM and the IC50 (DU-145) was 34.7 µM.
